The source made the active and inactive calls. No cut-off for these calls is given here.
Assays:
[1] = biological target: T1, Epidermal growth factor receptor (Homo sapiens, UniProt P00533); assay type: ADME
[2] = biological target: T1, Epidermal growth factor receptor; assay type: ADME; remark: listed apart in the source
[3] = biological target: Cyclin-dependent kinase 2 (Homo sapiens) (UniProt P24941); assay: Inhibition of human recombinant CDK2 at 1 uM by Z'-LYTE assay
Outline: (§1)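 Z'-LYTE FRET kinase panel; phosphorylation of a reference peptide measured with ATP at each enzyme's Km. Compounds tested in 1% DMSO at 0.1 and/or 1 μM. Values are means of two independent experiments with standard deviations.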

[4] = biological target: Proto-oncogene tyrosine-protein kinase Src (Homo sapiens) (UniProt P12931); assay: Inhibition of C-terminal His-tagged human recombinant SRC expressed in baculovirus expression system at 1 uM by Z'-LYTE assay
Chain of Proto-oncogene tyrosine-protein kinase Src (Homo sapiens) (P12931 2-536 limits assumed): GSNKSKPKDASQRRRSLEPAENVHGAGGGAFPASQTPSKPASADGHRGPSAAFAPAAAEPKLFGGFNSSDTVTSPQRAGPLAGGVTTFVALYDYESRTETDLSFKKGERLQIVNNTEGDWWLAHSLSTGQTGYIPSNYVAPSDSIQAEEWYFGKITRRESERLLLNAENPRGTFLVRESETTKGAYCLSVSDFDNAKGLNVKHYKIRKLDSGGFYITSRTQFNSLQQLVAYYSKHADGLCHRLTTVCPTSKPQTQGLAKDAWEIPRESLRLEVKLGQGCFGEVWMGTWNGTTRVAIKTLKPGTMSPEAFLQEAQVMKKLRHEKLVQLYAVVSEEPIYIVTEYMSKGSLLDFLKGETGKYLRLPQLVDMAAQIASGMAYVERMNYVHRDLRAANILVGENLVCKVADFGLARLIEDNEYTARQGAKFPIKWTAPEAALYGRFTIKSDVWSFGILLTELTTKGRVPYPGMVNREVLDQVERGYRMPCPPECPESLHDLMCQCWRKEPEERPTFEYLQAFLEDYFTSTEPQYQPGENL
Outline: as §1

[5] = biological target: Mitogen-activated protein kinase 3 (Homo sapiens) (UniProt P27361); assay: Inhibition of GST-tagged human full length recombinant ERK1 expressed in Escherichia coli at 1 uM by Z'-LYTE assay
Chain of Mitogen-activated protein kinase 3 (Homo sapiens) (P27361 whole entry): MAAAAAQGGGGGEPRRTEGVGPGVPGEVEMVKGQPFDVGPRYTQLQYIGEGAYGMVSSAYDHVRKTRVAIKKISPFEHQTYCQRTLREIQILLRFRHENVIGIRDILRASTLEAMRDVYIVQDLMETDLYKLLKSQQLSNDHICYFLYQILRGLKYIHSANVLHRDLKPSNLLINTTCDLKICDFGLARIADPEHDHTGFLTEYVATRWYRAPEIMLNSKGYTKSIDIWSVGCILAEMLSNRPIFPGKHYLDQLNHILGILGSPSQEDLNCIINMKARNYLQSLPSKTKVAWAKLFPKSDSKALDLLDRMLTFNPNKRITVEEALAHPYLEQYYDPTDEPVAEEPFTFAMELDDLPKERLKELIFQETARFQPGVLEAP
Outline: as §1

[6] = test system: Epidermal growth factor receptor (Homo sapiens), P00533 [L858R,T790M,C797S]; assay: Inhibition of EGFR L858R/T790M/C797S triple mutant (unknown origin) expressed in mouse Ba/F3 cells assessed as inhibition of EGF-stimulated receptor phosphorylation at 1 uM incubated for 4 hrs followed by washing with buffer solution and later incubation in drug-free medium for 2 to 8 hrs followed by EGF stimulation by western blot analysis; assay type: cell-based; conditions: BaF3
Outline: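 Ba/F3 cells expressing EGFR L858R/T790M/C797S exposed to 1 μM for 4 h, washed extensively with PBS, and allowed to recover in fresh drug-free medium for 2, 4 or 8 h. Cells then stimulated with 100 ng/ml EGF for 10 min. pEGFR (Tyr1068), total EGFR and actin detected by western blot.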

[7] = biological target: Tyrosine-protein kinase JAK1 (Homo sapiens) (UniProt P23458); assay: Inhibition of GST-tagged human recombinant JAK1 (866 to 1154 residues) expressed in baculovirus expression system at 100 to 1000 nM by Z'-LYTE assay; conditions: dose 100-1000 nM
Chain of Tyrosine-protein kinase JAK1 (Homo sapiens) (P23458 whole entry, the tested form may be a part): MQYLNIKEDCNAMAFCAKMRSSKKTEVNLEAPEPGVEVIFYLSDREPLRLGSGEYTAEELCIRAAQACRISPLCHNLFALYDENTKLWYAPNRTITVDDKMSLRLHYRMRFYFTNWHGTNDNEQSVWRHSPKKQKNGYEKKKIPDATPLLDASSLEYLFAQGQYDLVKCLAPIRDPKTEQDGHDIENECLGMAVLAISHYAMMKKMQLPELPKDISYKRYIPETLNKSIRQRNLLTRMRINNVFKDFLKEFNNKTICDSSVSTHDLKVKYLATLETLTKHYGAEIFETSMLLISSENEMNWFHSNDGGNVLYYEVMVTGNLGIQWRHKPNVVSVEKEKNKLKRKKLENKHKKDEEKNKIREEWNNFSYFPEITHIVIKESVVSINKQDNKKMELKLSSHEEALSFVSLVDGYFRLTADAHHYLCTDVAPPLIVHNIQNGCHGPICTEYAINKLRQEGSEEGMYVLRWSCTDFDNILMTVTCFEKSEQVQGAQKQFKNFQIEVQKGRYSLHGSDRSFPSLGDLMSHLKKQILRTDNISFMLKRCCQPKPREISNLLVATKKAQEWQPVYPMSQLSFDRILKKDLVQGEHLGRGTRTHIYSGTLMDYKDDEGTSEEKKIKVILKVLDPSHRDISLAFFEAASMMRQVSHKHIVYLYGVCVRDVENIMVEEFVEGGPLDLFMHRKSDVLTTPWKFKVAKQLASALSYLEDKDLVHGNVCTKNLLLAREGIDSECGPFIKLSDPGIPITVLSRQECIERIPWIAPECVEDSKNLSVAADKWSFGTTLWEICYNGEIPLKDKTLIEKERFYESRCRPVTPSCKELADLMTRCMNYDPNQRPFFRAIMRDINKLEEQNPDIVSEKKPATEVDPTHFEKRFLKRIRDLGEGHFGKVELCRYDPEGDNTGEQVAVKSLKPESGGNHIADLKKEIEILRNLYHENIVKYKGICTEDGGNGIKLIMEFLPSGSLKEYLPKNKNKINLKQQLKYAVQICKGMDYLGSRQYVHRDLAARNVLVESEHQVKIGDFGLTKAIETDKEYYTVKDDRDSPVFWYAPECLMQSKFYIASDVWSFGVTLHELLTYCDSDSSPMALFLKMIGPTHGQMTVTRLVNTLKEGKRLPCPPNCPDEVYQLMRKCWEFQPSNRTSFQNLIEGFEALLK

[8] = biological target: Platelet-derived growth factor receptor alpha (Homo sapiens) (UniProt P16234); assay: Inhibition of GST-tagged human recombinant PDGFR alpha (550 to 1089 residues) expressed in baculovirus expression system at 100 to 1000 nM by Z'-LYTE assay; conditions: dose 100-1000 nM
Chain of Platelet-derived growth factor receptor alpha (Homo sapiens) (P16234 whole entry, the tested form may be a part): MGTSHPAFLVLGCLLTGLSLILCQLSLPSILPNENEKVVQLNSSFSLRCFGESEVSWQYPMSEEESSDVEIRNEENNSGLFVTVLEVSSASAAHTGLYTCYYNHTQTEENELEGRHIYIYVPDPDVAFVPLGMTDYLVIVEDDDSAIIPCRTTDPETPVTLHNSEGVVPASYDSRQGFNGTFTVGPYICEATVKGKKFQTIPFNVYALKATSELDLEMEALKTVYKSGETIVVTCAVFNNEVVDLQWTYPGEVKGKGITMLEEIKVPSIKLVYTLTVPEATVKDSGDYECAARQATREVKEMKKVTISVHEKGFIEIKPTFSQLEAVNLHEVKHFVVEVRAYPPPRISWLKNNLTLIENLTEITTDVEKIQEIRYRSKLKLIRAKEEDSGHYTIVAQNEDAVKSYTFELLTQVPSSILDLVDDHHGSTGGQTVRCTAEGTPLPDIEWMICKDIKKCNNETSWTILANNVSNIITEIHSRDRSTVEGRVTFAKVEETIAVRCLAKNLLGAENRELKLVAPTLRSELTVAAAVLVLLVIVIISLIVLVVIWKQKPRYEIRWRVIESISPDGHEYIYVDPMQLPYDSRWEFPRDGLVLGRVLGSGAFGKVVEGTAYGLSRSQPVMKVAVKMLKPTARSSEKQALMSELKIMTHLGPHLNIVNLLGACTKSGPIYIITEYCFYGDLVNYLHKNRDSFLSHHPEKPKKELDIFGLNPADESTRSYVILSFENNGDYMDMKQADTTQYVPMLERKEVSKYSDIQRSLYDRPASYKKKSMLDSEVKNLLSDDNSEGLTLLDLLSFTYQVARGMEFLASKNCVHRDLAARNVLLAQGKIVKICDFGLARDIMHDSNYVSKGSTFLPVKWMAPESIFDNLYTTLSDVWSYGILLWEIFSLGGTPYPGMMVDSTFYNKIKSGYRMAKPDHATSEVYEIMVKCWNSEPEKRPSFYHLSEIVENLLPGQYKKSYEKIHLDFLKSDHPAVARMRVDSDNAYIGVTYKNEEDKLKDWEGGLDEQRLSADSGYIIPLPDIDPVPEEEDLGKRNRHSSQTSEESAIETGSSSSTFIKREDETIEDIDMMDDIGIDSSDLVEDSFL

T1 sequence (P00533 whole entry): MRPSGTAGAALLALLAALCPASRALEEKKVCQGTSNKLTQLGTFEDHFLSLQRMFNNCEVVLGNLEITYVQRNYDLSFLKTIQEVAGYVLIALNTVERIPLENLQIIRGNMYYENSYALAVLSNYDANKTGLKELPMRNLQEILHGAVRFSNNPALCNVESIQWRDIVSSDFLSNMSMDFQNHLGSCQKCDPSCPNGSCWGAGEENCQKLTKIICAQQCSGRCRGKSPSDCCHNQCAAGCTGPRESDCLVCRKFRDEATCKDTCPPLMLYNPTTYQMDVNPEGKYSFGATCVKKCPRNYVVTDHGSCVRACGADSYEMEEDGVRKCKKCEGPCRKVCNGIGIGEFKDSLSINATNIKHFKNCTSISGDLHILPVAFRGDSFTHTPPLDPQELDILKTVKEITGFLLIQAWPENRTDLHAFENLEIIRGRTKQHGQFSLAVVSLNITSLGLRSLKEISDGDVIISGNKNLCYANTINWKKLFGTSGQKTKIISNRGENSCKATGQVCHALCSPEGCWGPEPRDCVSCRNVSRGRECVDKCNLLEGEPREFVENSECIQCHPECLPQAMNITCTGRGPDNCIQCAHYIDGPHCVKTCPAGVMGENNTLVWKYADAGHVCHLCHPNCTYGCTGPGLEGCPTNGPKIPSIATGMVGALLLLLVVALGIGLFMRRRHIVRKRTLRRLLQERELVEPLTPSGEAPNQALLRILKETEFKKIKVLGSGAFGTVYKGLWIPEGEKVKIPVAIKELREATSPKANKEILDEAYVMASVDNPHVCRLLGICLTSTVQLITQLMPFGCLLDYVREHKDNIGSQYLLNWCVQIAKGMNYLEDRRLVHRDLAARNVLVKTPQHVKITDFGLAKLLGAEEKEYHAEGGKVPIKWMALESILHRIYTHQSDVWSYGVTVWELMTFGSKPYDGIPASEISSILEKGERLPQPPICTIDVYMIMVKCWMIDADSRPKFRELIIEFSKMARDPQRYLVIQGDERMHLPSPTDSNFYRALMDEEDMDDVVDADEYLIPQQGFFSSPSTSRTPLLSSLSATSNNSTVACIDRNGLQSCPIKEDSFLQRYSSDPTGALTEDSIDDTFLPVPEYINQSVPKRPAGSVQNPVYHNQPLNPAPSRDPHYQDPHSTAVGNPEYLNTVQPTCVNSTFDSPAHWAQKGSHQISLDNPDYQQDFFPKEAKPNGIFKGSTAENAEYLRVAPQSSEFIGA

SMILES	IC50 [1] [nM]	IC50 [2] [nM]	inhibition [3] [%]	inhibition [4] [%]	inhibition [5] [%]	inhibition [6]	inhibition [7]	inhibition [8]
COc1cc(N2CCN(C(C)=O)CC2)ccc1Nc1ncc(Cl)c(Nc2ccc(NCc3ccc(S(=O)(=O)F)cc3)cc2)n1	210	30	100	100	< 25	inactive	–	–
C#CCNC(=O)c1cc(Nc2cc(C3CC3)[nH]n2)nc(N2CCN(Cc3ccc(S(=O)(=O)F)cc3)CC2)n1	–	–	–	–	–	–	inactive	inactive
